TROY signal inh = TROY signaling inhibition | Q293 LMP1-TROYcd NF-kB luciferase reporter, 4 h | 0.98% of 360,000 active | inhibition, % at 10 µM;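 active means compounds whose plate-normalised and pattern-corrected inhibition of the luciferase reporter signal at the single screening dose is 50% or more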
HIF activator = HIF pathway transcriptional activation; activation, % at 7.5 µM (by protocol); 0.32% of 300,000 active; U2OS HRE-luciferase reporter, luminescence; normalized: DMSO 0%, desferrioxamine 100%;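 active means mean activation of at least 10% of the iron chelator positive control signal, with at least half of replicates also reaching 10%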
NR2E3 ag-1 = agonists of human nuclear receptor NR2E3; Q9Y5X4; GST-NR2E3/biotin-RetCOR TR-FRET, 1536-well; inhibition of corepressor binding, % at 4.78 µM; 0.12% of 320,000 active;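 active means percent inhibition above the cutoff of mean plus 3 SD of all tested compounds, set per screening campaign, cut at about 20% in these data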
Target sequence (Q9Y5X4 whole entry, looked up): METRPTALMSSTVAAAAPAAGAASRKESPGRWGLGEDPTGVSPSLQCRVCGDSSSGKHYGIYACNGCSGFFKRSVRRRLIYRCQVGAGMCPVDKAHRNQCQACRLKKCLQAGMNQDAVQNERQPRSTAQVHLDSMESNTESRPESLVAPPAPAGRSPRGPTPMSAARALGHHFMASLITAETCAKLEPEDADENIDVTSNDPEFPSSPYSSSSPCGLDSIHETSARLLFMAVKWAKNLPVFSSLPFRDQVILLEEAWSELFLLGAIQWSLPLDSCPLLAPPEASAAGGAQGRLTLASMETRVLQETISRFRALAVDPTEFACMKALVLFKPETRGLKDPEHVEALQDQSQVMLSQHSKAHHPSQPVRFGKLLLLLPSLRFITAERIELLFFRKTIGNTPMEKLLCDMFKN
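Format: 1536-well format; test system: GST-NR2E3 and biotin-RetCOR proteins; read-out basis: percent inhibition of TR-FRET ratio; timing: 5 h incubation at 4 °C; detection: time-resolved FRET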
NR2E3 ag-2 = human photoreceptor-specific nuclear receptor agonism; CHO-S Gal4-NCOR/VP16-NR2E3 two-hybrid, luciferase; inhibition of corepressor binding, % at 3.98 µM; 0.35% of 360,000 active; AID 602229;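 active means inhibition above the mean of all tested compounds plus 3 SD, cut at about 70% in these data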;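 further: higher means lower luciferase signal from less NR2E3 corepressor binding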
LMP1 NFkB inh = Epstein-Barr LMP1 NF-kappaB reporter inhibition; AID 504558; 0.69% of 350,000 active; inhibition, % at 12.5 µM; LMP1-induced NF-kappaB luciferase reporter cells, luminescence; in the data active means inhibition above about 41%
A number is an active result; n = inactive; x = no result given. Only some compounds are listed: those with a hit (about 2% of all), similar ones and a draw of the others.

SMILES | TROY signal inh | HIF activator | NR2E3 ag-1 | NR2E3 ag-2 | LMP1 NFkB inh
Cn1nc(C(=O)NC2CCCCC2)c2c1-c1ccccc1SC2 | n | n | n | n | n
CC1CCN(Cc2c(C(=O)N/N=C/c3cc(Cl)ccc3O)nnn2-c2nonc2N)CC1 | n | 40.0 | n | n | n
O=C(Cn1cnnn1)OCC(=O)c1ccc(Cl)s1 | 70.6 | n | n | n | n
CCCCc1ccc(NC(=S)N2CCCC2)cc1 | n | x | x | n | n
COc1ccccc1-c1cnc2c(c1)C(=O)N([C@@H](C)CO)C[C@@H](C)[C@H](CN(C)C(=O)c1cccnc1)O2 | n | x | x | n | n
CS(=O)(=O)c1ccc(C(=O)OCC(=O)NC23CC4CC(CC(C4)C2)C3)cc1[N+](=O)[O-] | 72.5 | n | n | n | n
CCOc1ccc2c(c1)c1nnc(SCC3CCCO3)nc1n2C (configuration not stated) | n | 93.1 | n | n | n
CC1CCN(c2ccc(-c3cccs3)nn2)CC1 | 66.3 | n | n | n | 57.2
COc1ccc(NCc2nnc(SCc3ccc(Cl)cc3)n2-c2ccccc2)cc1 | 60 | n | n | n | n
CCOC(=O)CSc1nc2ccccc2c(=O)n1NC(=O)c1ccccc1 | n | n | n | n | n
Cc1cc2[nH]c(=O)c(=O)[nH]c2cc1S(=O)(=O)Nc1cccc(Cl)c1 | n | n | n | n | n
O=C(CSc1nnc(Nc2ccccc2)s1)NCC1CCCO1 (configuration not stated) | n | x | n | n | n
CCOC(=O)c1c(NC(=O)CSc2nnc(-c3ccccc3)o2)sc(C(C)=O)c1C | n | n | n | n | n
COc1ccc(-c2nnc3ccc(SCC(=O)Nc4nc5ccc(C)cc5s4)nn23)cc1OC | 87.4 | n | n | n | n
CCOC(=O)N1CCN(C(=O)c2ccc3c(c2)sc2nc(-c4ccccc4)cn23)CC1 | 59 | n | n | n | n
COc1ccc(-n2c(C)cc(C(=O)COC(=O)c3cc(NC(=O)c4cccs4)c(OC)c(OC)c3)c2C)cc1 | n | n | n | n | n
Cc1cc(C)cc(Oc2ccc(-c3nnc(-c4ccccc4)o3)cc2[N+](=O)[O-])c1 | 87 | n | n | n | n
CCOC(=O)c1ccc(NC(C)=O)c([N+](=O)[O-])c1 | 69 | n | n | n | n
Cc1cccc(OCC(=O)Nc2ccc3c(c2)nc(CCN2CCCCC2)n3C)c1 | n | n | n | n | n
Cc1ccc(OCC(=O)NNC(=S)NC(=O)C2CC2)c(C)c1 | n | x | x | n | n
COc1cc(NC(=O)c2cccs2)c(C(=O)OCC(=O)c2cc(C)n(-c3ccc(F)cc3)c2C)cc1OC | 83 | n | n | n | n
Cc1ccc(OCC(=O)NNC(=S)NC(=O)C2CCCCC2)c(C)c1 | n | n | n | n | 45
CC(C)C(=O)N1CCN(c2ccc(NC(=O)c3ccc4c(c3)OCCO4)cc2Cl)CC1 | 61.1 | n | n | n | n
O=[N+]([O-])c1ccc(NN=Cc2ccc(O)cc2O)nc1 | n | x | x | n | n
COc1ccc(N(CC(=O)NC2CC3CCC2C3)S(=O)(=O)c2ccc(C)cc2)cc1Cl (configuration not stated) | n | x | x | n | n
SMILES | TROY signal inh | HIF activator | NR2E3 ag-1 | NR2E3 ag-2 | LMP1 NFkB inh
OC[C@@H]1CN(Cc2ccccc2)C[C@H](n2cnc3c(NCc4ccco4)ncnc32)O1 | n | x | x | n | x
O=C(NC(=S)Nc1ccc(N2CCOCC2)cc1)c1ccccc1 | n | n | n | n | n
COc1cccc(OC)c1C(=O)NCCSC1CCCCC1 | n | n | n | n | 59
Cc1ccc(NC(=O)CSCC(=O)OC(C)C(=O)Nc2ccc(S(N)(=O)=O)cc2)c(C)c1 (configuration not stated) | n | n | n | n | n
Cc1cc(C(=O)NNC(=O)[C@H](C)NC(=O)c2ccc(Br)cc2)c(C)o1 | n | x | x | n | n
COc1ccc(S(=O)(=O)NCc2cccnc2)cc1OC | n | n | n | n | n
O=C(CCNc1cccc(F)c1)c1cc2ccccc2o1 | n | n | n | n | 45.7
Cc1cccc2cc(-c3nc4ccc(C(=O)O)cc4[nH]3)c(=O)oc12 | n | n | n | n | n
Clc1ccc(-c2cccs2)nn1 | n | n | n | n | n
COc1ccc(CC(=O)Nc2nc(-c3ccc(F)c(F)c3)cs2)cc1 | 55 | n | n | n | n
Cc1c(C(=O)N2CCCCC2)c(S(=O)(=O)NCCc2ccc(Cl)cc2)c(C)n1C | n | 13.9 | n | n | n
CC1(C2CC2)NC(=O)N(CC(=O)Nc2ccc(F)cc2F)C1=O (configuration not stated) | n | x | n | n | n
CC1Cc2nc(SCC(=O)Nc3ccc4c(c3)OCCO4)n(C)c(=O)c2S1 (configuration not stated) | 71 | n | n | n | n
c1cncc(CNc2ncnc3sccc23)c1 | n | n | n | n | n
Cc1sc(NC(=O)CN(C(=O)c2ccccc2F)C2CCCC2)c(C(N)=O)c1C | n | n | n | n | n
O=C(NC1CCN(Cc2ccccc2)CC1)c1cccc(S(=O)(=O)Nc2ccc(SC(F)F)cc2)c1 | n | x | x | n | n
O=C(/C=C/c1ccco1)Oc1cc(Br)cc(/C=N/NC(=O)c2ccccc2O)c1 | n | 97 | n | n | 61
CCN1C=CC(=C2C(=O)c3ccccc3C2=O)C=C1 | 68 | n | n | n | 90
CC1=C(C(=O)OCc2ccc3c(c2)OCO3)C(c2ccc(Cl)cc2)NC(=O)N1 (configuration not stated) | 70 | n | n | n | 81
CC(=O)Nc1cc(OC(C)=O)c2nonc2c1OC(C)=O | n | x | 39 | n | n
Cc1ccc(/C=C/C(=O)NC2=NCCS2)cc1 | n | n | n | n | n
O=C1C=CC(=O)c2c(O)c(N3CCN(CCOCCO)CC3)c(Br)c(O)c21 | n | x | x | n | 82
O=C(O)C(=Cc1ccccc1)Cc1ccccc1 | n | x | x | n | n
CN(Cc1ccccc1)C1=CC(=[N+]2CCCCC2)CC(C)(C)C1 | n | n | n | n | 44
CC1Cc2cc(-c3csc(NC(=O)Cc4ccccc4)n3)ccc2N1S(C)(=O)=O (configuration not stated) | 60 | n | n | n | n
SMILES | TROY signal inh | HIF activator | NR2E3 ag-1 | NR2E3 ag-2 | LMP1 NFkB inh
Brc1ccc(N=Nc2ccc3ccccc3n2)cc1 | 76 | n | n | n | 63
COc1ccc(CN(C(=O)c2nsc(Cl)c2Cl)C(C(=O)NC2CCCC2)c2ccc(C)cc2)cc1 (configuration not stated) | n | n | n | n | 53.7
CN(C)CCNC(=O)c1cccc(NS(=O)(=O)c2ccc(Cl)c(Cl)c2)c1 | n | n | n | n | n
CCN(CC)S(=O)(=O)c1cc(NC(=O)Cn2ncc(Cl)c(Cl)c2=O)ccc1C | 89 | n | n | n | n
CCOc1ccccc1NC(=O)Cn1c(=O)sc2ccccc21 | n | n | n | n | 64
O=C(CS(=O)(=O)c1ccccc1)Nc1ccc(N2CCOCC2)cc1 | n | 20 | n | n | n

Bioassay records from PubChem.
